One block for each compound: values may come before it. Activity calls are given as the source filed them. The calls are words filed in the database; no cut-off is given here.
Legend:
[1] = molecular target: T1, Lysosomal Pro-X carboxypeptidase (Mus musculus, UniProt Q7TMR0); test: Inhibition of PrCP-mediated conversion of Ang3 to Ang(2-7) in mouse plasma
T1 sequence (Q7TMR0 whole entry): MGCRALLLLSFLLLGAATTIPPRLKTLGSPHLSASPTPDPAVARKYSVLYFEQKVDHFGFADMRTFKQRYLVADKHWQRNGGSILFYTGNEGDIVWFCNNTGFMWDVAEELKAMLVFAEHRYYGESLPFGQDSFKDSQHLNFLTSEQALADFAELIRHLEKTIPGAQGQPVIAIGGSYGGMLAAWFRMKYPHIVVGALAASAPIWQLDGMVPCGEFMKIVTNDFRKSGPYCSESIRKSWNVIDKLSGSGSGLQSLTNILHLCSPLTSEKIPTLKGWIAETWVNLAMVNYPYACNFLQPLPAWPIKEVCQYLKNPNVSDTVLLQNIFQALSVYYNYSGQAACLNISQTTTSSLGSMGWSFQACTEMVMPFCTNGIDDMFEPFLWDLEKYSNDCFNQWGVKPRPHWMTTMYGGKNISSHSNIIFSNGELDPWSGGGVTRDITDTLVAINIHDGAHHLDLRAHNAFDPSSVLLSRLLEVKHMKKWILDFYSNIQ
In short: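 Whole mouse plasma was pretreated with protease inhibitors to block non-PrCP conversion of angiotensin III. Inhibitor was then added, and the rate of conversion of AngIII to Ang(2–7) was compared with a vehicle-treated control.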

[2] = molecular target: T1, Lysosomal Pro-X carboxypeptidase; test: Inhibition of recombinant mouse PrCP using Mca-Ala-Pro-Lys(Dnp)-OH as substrate measured for 30 mins by continuous fluorometric assay
[3] = Clearance in mouse at 1 mg/kg, iv and 2 mg/kg, po by LC-MS/MS analysis; assay type: ADME, organism-based; details: in vivo
In short: (§1)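 Mice received 1 mg/kg IV (n = 2) or 2 mg/kg PO (n = 3). The formulation was 1 mg/mL in ethanol–PEG–water (20:40:40). Blood was deproteinized with acetonitrile and drug levels were measured by LC/MS/MS. Outputs were clearance, Vd, half-life, %F and dose-normalized oral AUC.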

[4] = Volume of distribution in mouse at 1 mg/kg, iv and 2 mg/kg, po by LC-MS/MS analysis; assay type: ADME, organism-based; details: in vivo
In short: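 Mouse PK with the compound formulated at 1 mg/mL in ethanol–PEG–water (20:40:40). Given IV at 1 mg/kg (n = 2) and PO at 2 mg/kg (n = 3). Blood concentrations were measured by LC/MS/MS after protein precipitation with acetonitrile. Volume of distribution is reported in L/kg.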

[5] = Half life in mouse at 1 mg/kg, iv and 2 mg/kg, po by LC-MS/MS analysis; assay type: ADME, organism-based; details: in vivo; in short: as §1
[6] = Oral bioavailability in mouse at 2 mg/kg by LC-MS/MS analysis; assay type: ADME, organism-based; details: in vivo; in short: as §1
Mus musculus [7] = test: Normalized AUC in mouse at 2 mg/kg, po by LC-MS/MS analysis; assay type: ADME, organism-based; set-up: dose 2 mg/kg, route oral; details: in vivo; in short: as §1
[8] = Ratio of drug level in brain to plasma in MDR1A knock-out CF1 mouse at 30 mg/kg, po after 6 hrs; assay type: ADME, organism-based; set-up: dose 30 mg/kg, route oral; details: read-out: BPR
In short: (§2)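 CF1 MDR1A wild-type and MDR1A(-/-) mice (n = 4 each) received a single 30 mg/kg oral dose. Plasma and brain concentrations (nM) were measured at 2 and 6 h post-dose. The brain/plasma ratio was derived for each time point.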

[9] = Ratio of drug level in brain to plasma in MDR1A knock-out CF1 mouse at 30 mg/kg, po after 2 hrs; assay type: ADME, organism-based; set-up: dose 30 mg/kg, route oral; details: read-out: BPR; in short: as §2
[10] = Drug uptake in wild type MDR1A expressing CF1 mouse plasma at 30 mg/kg, po after 6 hrs; assay type: ADME, organism-based; set-up: dose 30 mg/kg, route oral; in short: as §2
[11] = Drug uptake in MDR1A knock-out CF1 mouse plasma at 30 mg/kg, po after 2 hrs; assay type: ADME, organism-based; set-up: dose 30 mg/kg, route oral; in short: as §2
[12] = Drug uptake in MDR1A knock-out CF1 mouse plasma at 30 mg/kg, po after 6 hrs; assay type: ADME, organism-based; set-up: dose 30 mg/kg, route oral; in short: as §2
[13] = Drug uptake in wild type MDR1A expressing CF1 mouse brain at 30 mg/kg, po after 2 hrs; assay type: ADME, organism-based; set-up: dose 30 mg/kg, route oral; details: read-out: Drug uptake; in short: as §2
[14] = Ratio of drug level in brain to plasma in wild type MDR1A expressing CF1 mouse at 30 mg/kg, po after 6 hrs; assay type: ADME, organism-based; set-up: dose 30 mg/kg, route oral; details: read-out: BPR; in short: as §2
[15] = Drug uptake in wild type MDR1A expressing CF1 mouse plasma at 30 mg/kg, po after 2 hrs; assay type: ADME, organism-based; set-up: dose 30 mg/kg, route oral; in short: as §2
[16] = Drug uptake in wild type MDR1A expressing CF1 mouse brain at 30 mg/kg, po after 6 hrs; assay type: ADME, organism-based; set-up: dose 30 mg/kg, route oral; details: read-out: Drug uptake; in short: as §2
[17] = Drug uptake in MDR1A knock-out CF1 mouse brain at 30 mg/kg, po after 2 hrs; assay type: ADME, organism-based; set-up: dose 30 mg/kg, route oral; details: read-out: Drug uptake; in short: as §2
[18] = Drug uptake in MDR1A knock-out CF1 mouse brain at 30 mg/kg, po after 6 hrs; assay type: ADME, organism-based; set-up: dose 30 mg/kg, route oral; details: read-out: Drug uptake; in short: as §2
[19] = Ratio of drug level in brain to plasma in wild type MDR1A expressing CF1 mouse at 30 mg/kg, po after 2 hrs; assay type: ADME, organism-based; set-up: dose 30 mg/kg, route oral; details: read-out: BPR; in short: as §2
Mus musculus [20] = test: Inhibition of wild type PrCP in mouse plasma at 30 mg/kg, sc administered for 7 days by fluorescence analysis; assay type: functional; details: 168 h, route subcutaneous
Mus musculus [21] = test: Inhibition of wild type PrCP in mouse plasma at 10 mg/kg, sc administered for 7 days by fluorescence analysis; assay type: functional; details: 168 h, route subcutaneous
Mus musculus [22] = test: Induction of weight loss in PrCP knock-out mouse at 30 mg/kg, sc administered for 7 days; assay type: functional, organism-based; set-up: dose 30 mg/kg
In short: (§3)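 Wild-type and PrCP knockout mice (n = 8 per group) received continuous subcutaneous infusion by pump for 7 days at 10 or 30 mg/kg. The vehicle was DMSO–1,2-propanediol (1:1 v/v). Body weight and food intake were recorded daily and compared with a vehicle group. Injection-site adverse events were noted, and terminal plasma drug concentration was measured.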

Mus musculus [23] = test: Induction of weight loss in wild type PrCP expressing mouse at 30 mg/kg, sc administered for 7 days; assay type: functional, organism-based; set-up: dose 30 mg/kg; in short: as §3
Mus musculus [24] = test: Induction of weight loss in wild type PrCP expressing mouse at 10 mg/kg, sc administered for 7 days; assay type: functional, organism-based; set-up: dose 10 mg/kg; in short: as §3
Mus musculus [25] = test: Induction of weight loss in PrCP knock-out mouse at 10 mg/kg, sc administered for 7 days; assay type: functional, organism-based; set-up: dose 10 mg/kg; in short: as §3
Mus musculus [26] = organism: Mus musculus; details: 10 mg/kg
Mus musculus [27] = test: Terminal plasma PrCP inhibition in eDIO mouse model at 10 mg/kg, sc administered for 7 days; assay type: functional; details: 168 h, route subcutaneous

Structure (SMILES): C[C@@H](c1ccc(-c2ccccc2)cc1)[C@H](NC(=O)C(C)(C)N)C(=O)NC(c1ccc(Cl)cc1)C(F)F (mixture of isomers)
- IC50 [1]: 458 nM
- IC50 [2]: 6.6 nM

Structure (SMILES): C[C@H](NC(=O)CCN1CCC(c2ccccc2)CC1)c1ccc(Br)cc1
- IC50 [2]: 20 nM

Structure (SMILES): C[C@@H](c1ccc(-c2ccccc2)cc1)[C@H](NC(=O)C(C)(C)N)C(=O)NC(c1ccncc1)c1ccc(Cl)cc1 (mixture of isomers)
- clearance [3]: 85 mL/min/kg
- Vd [4]: 21 L/kg
- IC50 [1]: 6 nM
- half-life [5]: 216 min
- IC50 [2]: 0.4 nM

Structure (SMILES): C[C@H](NC(=O)CCN1CCC(c2nc(-c3ccccn3)no2)CC1)c1ccc(F)cc1
- IC50 [1]: 348 nM

Structure (SMILES): C[C@@H](c1ccc(-c2ccccc2)cc1)[C@H](N)C(=O)NC(c1ccncc1)c1ccc(Cl)cc1 (mixture of isomers)
- IC50 [1]: 108 nM
- IC50 [2]: 1.4 nM

Structure (SMILES): O=C(CCN1CCC(c2nc(-c3ccccn3)no2)CC1)N1CCC[C@H]1c1nc2cc(Cl)c(Cl)cc2[nH]1
- IC50 [2]: 4 nM

Structure (SMILES): O=C(CCN1CCC(c2nc(-c3ccccn3)no2)CC1)NC(c1ccncc1)c1ccc(F)cc1 (racemic)
- IC50 [1]: 15 nM

Structure (SMILES): C[C@H](NC(=O)[C@@H](NC(=O)C(C)(C)N)[C@@H](C)c1ccc(-c2ccccc2)cc1)c1ccc(Cl)cc1
- IC50 [1]: 198 nM
- IC50 [2]: 2.3 nM

Structure (SMILES): C[C@@H](c1ccc(-c2ccccc2)cc1)[C@H](NC(=O)C(C)(C)N)C(=O)N1CCC[C@H]1c1nc2cc(Cl)c(Cl)cc2[nH]1
- Kp at 6 h [8]: 3.6
- Kp at 2 h [9]: 0.9
- concentration at 6 h [10]: 91 nM
- concentration at 2 h [11]: 186 nM
- concentration at 6 h [12]: 51 nM
- concentration at 2 h [13]: 4 nM
- IC50 [1]: 26 nM
- Kp at 6 h [14]: 0.04
- concentration at 2 h [15]: 306 nM
- concentration at 6 h [16]: 3 nM
- concentration at 2 h [17]: 166 nM
- concentration at 6 h [18]: 185 nM
- Kp at 2 h [19]: 0.01

Structure (SMILES): C[C@@H](c1ccc(-c2ccccc2)cc1)[C@H](NC(=O)C(C)(C)N)C(=O)NC(c1ccc(Cl)cc1)C(F)(F)F (mixture of isomers)
- bioavailability [6]: 40%
- clearance [3]: 78 mL/min/kg
- Vd [4]: 24 L/kg
- AUC/dose (Mus musculus [7]): 0.19 µM·kg·h/mg
- half-life [5]: 264 min

Structure (SMILES): CC(NC(=O)CCN1CCC(c2ccccc2)CC1)c1ccccc1-c1ccccc1 (centres undefined)
- IC50 [2]: 5.7 nM

Structure (SMILES): O=C(CCN1CCC(c2nc(-c3ccccn3)no2)CC1)NC(c1ccc(Cl)cc1)C(F)F (racemic)
- IC50 [1]: 156 nM

Structure (SMILES): C[C@H](NC(=O)[C@@H](N)[C@@H](C)c1ccc(-c2ccccc2)cc1)c1ccc(Cl)cc1
- IC50 [1]: 570 nM
- IC50 [2]: 11 nM

Structure (SMILES): O=C(CCN1CCC(c2ccccc2)CC1)N1CCC[C@H]1c1nc2cc(Cl)c(Cl)cc2[nH]1
- IC50 [1]: > 10000 nM

More lines, main results first:

- IC50 [1]: 17 nM
- IC50 [2]: 17 nM
Structure (SMILES): O=C(CCN1CCC(c2ccccc2)CC1)NC(c1ccc(Cl)cc1)C(F)F (centres undefined)

- bioavailability [6]: 1.3%
- clearance [3]: 105 mL/min/kg
- Vd [4]: 5.6 L/kg
- IC50 [1]: 305 nM
- AUC/dose (Mus musculus [7]): < 0.01 µM·kg·h/mg
- half-life [5]: 42 min
- IC50 [2]: 10 nM
Structure (SMILES): O=C(CCN1CCC(c2nc(-c3ccccn3)no2)CC1)NC(c1ccc(Cl)cc1)c1ccc(Cl)cc1

- IC50 [1]: 58 nM
- IC50 [2]: 4 nM
Structure (SMILES): O=C(CCN1CCC(c2ccccc2)CC1)NC(c1ccc(Cl)cc1)c1ccc(Cl)cc1

- IC50 [2]: 2.1 nM
Structure (SMILES): O=C(CCN1CCC(c2ccccc2)CC1)NC(c1ccncc1)c1ccc(Cl)cc1 (racemic)

- bioavailability [6]: < 1%
- clearance [3]: 185 mL/min/kg
- Vd [4]: 27 L/kg
- IC50 [1]: 240 nM
- AUC/dose (Mus musculus [7]): < 0.01 µM·kg·h/mg
- half-life [5]: 138 min
- IC50 [2]: 54 nM
Structure (SMILES): C[C@H](NC(=O)CCN1CCC(c2ccccc2)CC1)c1ccc(Cl)cc1

- IC50 [2]: 25 nM
Structure (SMILES): Cn1cc(C(NC(=O)CCN2CCC(c3ccccc3)CC2)c2ccc(Cl)cc2)cn1 (racemic)

- IC50 [2]: 14 nM
Structure (SMILES): O=C(CCN1CCC(c2ccccc2)CC1)NC(c1ccc(Cl)cc1)C(F)(F)F (centres undefined)

- IC50 [1]: 12.6 nM
- IC50 [2]: 5.2 nM
Structure (SMILES): CC(C)[C@H](NC(=O)CCN1CCC(c2ccccc2)CC1)c1ccc(Cl)cc1
- inhibition in vivo at 30 mg/kg (Mus musculus [20]): 85%
- inhibition in vivo at 10 mg/kg (Mus musculus [21]): 87%
- Activity (Mus musculus [22]): Active
- Activity (Mus musculus [23]): Active
- Activity (Mus musculus [24]): inactive
- Activity (Mus musculus [25]): inactive
- inhibition (Mus musculus [26]): inactive
- inhibition in vivo at 10 mg/kg (Mus musculus [27]): 65%

From ChEMBL document CHEMBL1938250, “The discovery of non-benzimidazole and brain-penetrant prolylcarboxypeptidase inhibitors” (Bioorg Med Chem Lett, 2012)
